Measured values pooled from the literature.
PIK3CA C420R: Phosphatidylinositol 4,5-bisphosphate 3-kinase catalytic subunit alpha isoform (PIK3CA, Homo sapiens, UniProt P42336, C420R)
PIK3CA H1047Y: Phosphatidylinositol 4,5-bisphosphate 3-kinase catalytic subunit alpha isoform (PIK3CA, Homo sapiens, UniProt P42336, H1047Y)
PIK3CA Q546K: Phosphatidylinositol 4,5-bisphosphate 3-kinase catalytic subunit alpha isoform (PIK3CA, Homo sapiens, UniProt P42336, Q546K)
PIK3CA E542K: Phosphatidylinositol 4,5-bisphosphate 3-kinase catalytic subunit alpha isoform (PIK3CA, Homo sapiens, UniProt P42336, E542K)
PIK3CA E545K: Phosphatidylinositol 4,5-bisphosphate 3-kinase catalytic subunit alpha isoform (PIK3CA, Homo sapiens, UniProt P42336, E545K)

O=C(c1ccc(Nc2ncc(Cl)c(-c3ccc(Cl)s3)n2)cc1)N1CCC(N2CCCC2)CC1
remaining binding (PIK3CA C420R; binding; competition with immobilised ligand; 1 µM): 100%

COc1ccc2c(c1)O[C@@H](c1ccc(OC)c(OC)c1)C[C@H]2NC(=O)C1(c2ccc3c(c2)OC(F)(F)O3)CC1
remaining binding (PIK3CA H1047Y; cell-free assay; competition with immobilised ligand; 1 µM): 77%

O=C(NCCCN1CCOCC1)c1ccc(Nc2ncc(Cl)c(-c3ccc(Cl)s3)n2)cc1
remaining binding (PIK3CA C420R; binding; competition with immobilised ligand; 1 µM): 100%

CCN1CCN(Cc2ccc(C(=O)Nc3ccc(C)c(Oc4ccc5c(c4)CC(=O)N5)c3)cc2C(F)(F)F)CC1
remaining binding (PIK3CA C420R; binding; competition with immobilised ligand; 1 µM): 100%

O=C(Nc1c[nH]nc1C(=O)NC1CCNCC1)c1cc(F)cc(F)c1
remaining binding (PIK3CA Q546K; binding; competition with immobilised ligand; 1 µM): 100%

C=CC(=O)N1CCC(C(=O)NCC(=O)N2CCN(c3nc(-c4cnc(N)nc4C(F)F)nc(N4CCOCC4)n3)CC2)CC1
remaining binding (PIK3CA E542K; binding; competition with immobilised ligand; 1 µM): 0%

CN(c1nccc(-c2cnn3ncccc23)n1)C1CC1
remaining binding (PIK3CA H1047Y; binding; 1 µM): 100%

O=C(NCCCN1CCOCC1)c1ccc(Nc2nccc(-c3cc4ccccc4s3)n2)cc1
remaining binding (PIK3CA E545K; binding; competition with immobilised ligand; 1 µM): 40%

c1cnn2ncc(-c3ccnc(N4CCC45COC5)n3)c2c1
remaining binding (PIK3CA Q546K; binding; 1 µM): 63%

CN1CCN(c2ccc(Nc3nccc(-c4ccccc4)n3)cc2C(F)(F)F)CC1
remaining binding (PIK3CA Q546K; binding; 10 µM): 68%

Cc1c(NC(=O)c2cc(C(N)=O)nc3cc(F)ccc23)c(C(F)(F)F)nn1Cc1ccc(C#N)cc1
remaining binding (PIK3CA H1047Y; cell-free assay; competition with immobilised ligand; 1 µM): 86%

COc1ncc2cc3ccccc3nc2c1C#N
remaining binding (PIK3CA E542K; cell-free assay; competition with immobilised ligand; 5 µM): 100%

CN1CCN(c2cnc3c(C4CCN(C(=O)c5ccc(OC(F)(F)F)cc5N)CC4)ncnc3c2)CC1
remaining binding (PIK3CA E542K; cell-free assay; competition with immobilised ligand; 1 µM): 100%

CN(C)c1nccc(-c2cnc3ncccn23)n1
remaining binding (Phosphatidylinositol 4,5-bisphosphate 3-kinase catalytic subunit alpha isoform (PIK3CA, Homo sapiens, UniProt P42336, E545A); binding; 1 µM): 90%

CC(C)CC(=O)N1CCc2nc(-c3ccc(Br)cc3)nc(N(C)Cc3ccccc3)c2C1
remaining binding (Phosphatidylinositol 4,5-bisphosphate 3-kinase catalytic subunit alpha isoform (PIK3CA, Homo sapiens, UniProt P42336, M1043I); cell-free assay; competition with immobilised ligand; 0.1 µM): 53%

CNC(=O)[C@@H]1CC[C@@H](n2c(-c3ccc4cnccc4c3)nc3ccc(C(=O)NCc4cccc(C(N)=O)c4)cc32)C1
remaining binding (Phosphatidylinositol 4,5-bisphosphate 3-kinase catalytic subunit alpha isoform (PIK3CA, Homo sapiens, UniProt P42336, H1047L); binding; competition with immobilised ligand; 1 µM): 100%

O=c1nc(-c2ccccn2)sc2ccccc12
remaining binding (PIK3CA E542K; cell-free assay; competition with immobilised ligand; 1 µM): 89%

COc1cnc(Nc2cccc(S(N)(=O)=O)c2)nc1N1CCN(c2ccccc2)CC1
remaining binding (PIK3CA E545K; binding; competition with immobilised ligand; 1 µM): 72%

CCC(=O)N[C@H]1CC[C@@H](C(=O)N(C)c2ccc(-c3nc4ccccc4o3)cc2)C1
remaining binding (PIK3CA C420R; cell-free assay; competition with immobilised ligand; 1 µM): 92%

C[C@@H]1CCN(c2nccc(-c3cnn4ncccc34)n2)C1
remaining binding (PIK3CA E542K; binding; 1 µM): 82%

CN(C(=O)c1ccccc1)c1cc(N(C)c2ccc3c(c2)CCc2ccc(C(=O)NCCN4CCOCC4)cc2C3=O)ccc1F
remaining binding (PIK3CA C420R; cell-free assay; competition with immobilised ligand; 1 µM): 91%

CN(C)c1ncc(F)c(-c2cnn3ncccc23)n1
remaining binding (Phosphatidylinositol 4,5-bisphosphate 3-kinase catalytic subunit alpha isoform (PIK3CA, Homo sapiens, UniProt P42336, I800L); binding; 1 µM): 46%

CNC(=O)Nc1ccc2c(c1)[C@@]1(CC2)OC(=O)N(CC(=O)N(Cc2ccc(F)cc2)[C@@H](C)C(F)(F)F)C1=O
remaining binding (PIK3CA E545K; cell-free assay; competition with immobilised ligand; 1 µM): 76%

N[C@H]1CCN(c2nccc(-c3cnn4ncccc34)n2)C1
remaining binding (Phosphatidylinositol 4,5-bisphosphate 3-kinase catalytic subunit alpha isoform (PIK3CA, Homo sapiens, UniProt P42336); binding; 1 µM): 100%
